Screening results as filed in PubChem BioAssay.
Only some compounds are listed: those with a hit (about 4.7% of all), similar ones and a draw of the others.
VIM-2 inhibitor: blocks Pseudomonas aeruginosa VIM-2 metallo-beta-lactamase | inhibition, % at 5.6 µM | AID 1527 | 290,000 compounds, 0.89% hits | purified VIM-2, nitrocefin hydrolysis, epi-absorbance fluorescence;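 active means inhibition above the mean of all tested compounds plus 3 SD, cutoff set per screening run, cut at about 7.5% in these data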;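 further: red hydrolysis product quenches plate fluorescence so inhibitors raise well fluorescence; 0% = enzyme with DMSO and 100% = DMSO without enzyme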
IMP-1 inhibitor: blocks Pseudomonas aeruginosa IMP-1 metallo-beta-lactamase. purified IMP-1, nitrocefin hydrolysis, epi-absorbance fluorescence. inhibition, % at 5.6 µM. 290,000 compounds, 0.45% hits;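 active means inhibition above the mean plus 3 SD of all compounds in the same screening run, cut at about 4.5% in these data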;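 further: 0% = IMP-1 with DMSO and 100% = DMSO wells lacking enzyme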
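System: purified IMP-1 / Input: IMP-1 dispensed at 0.2 nM / Medium: 50 mM HEPES pH 7.1, 50 µM ZnSO4, 0.05% Brij 35 / Timing: 15 min enzyme–compound preincubation, then 25 min nitrocefin reaction, 25 °C / Technique: plate fluorescence quenching by hydrolysis product, ex 480/em 530 nm / Repeats: singlicate testing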
aSyn 5UTR inh: MLPCN primary screen, SNCA 5' untranslated region; alpha-synuclein 5'UTR reporter, inhibitor activity; inhibition, % (tested at 7.5 µM); 300,000 compounds, 0.82% hits; AID 1813; in the data active means inhibition above about 60%;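 further: H4 neuroglioblastoma cells stably carrying SNCA 5'UTR luciferase fusion; 0% = DMSO wells and 100% = positive control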
697 NFkB inh: inhibitors of the PMA/ionomycin-induced NF-kB reporter in 697 B cells | 697 B-cell NF-kB luciferase reporter, 16 h | 330,000 compounds, 0.33% hits | inhibition, % at 4 µM | AID 435022; in the data active means inhibition above about 35%
Mdm2-MdmX inh: human Mdm2/MdmX binding inhibition. AID 485346. 330,000 compounds, 3% hits. inhibition, % at 8 µM. O15151+Q00987. SaOS-2 split-luciferase Mdm2/MdmX complementation, luminescence;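 active means inhibition of at least 50% at 8 µM in the primary screen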
Jurkat NFkB inh: inhibitors of the PMA/ionomycin-induced NF-kB reporter in Jurkat cells; 330,000 compounds, 0.53% hits; PMA/ionomycin-induced NF-kB luciferase reporter, luminescence; AID 435003; inhibition, % at 4 µM; in the data active means inhibition above about 50%
Mdm2 MdmX conf: confirmation of human Mdm2/MdmX interaction inhibitors | shares compounds with Mdm2-MdmX inh | Mdm2-MdmX binding, luminescent assay | inhibition, % at 8 µM | 10,000 compounds, 55% hits | AID 489028; in the data active means inhibition above about 40%
FLuc counter: counter-screen for Mdm2/MdmX inhibitors: full-length luciferase | shares compounds with Mdm2-MdmX inh | SaOS-2 full-length luciferase counterscreen, luminescence | inhibition, % at 8 µM | 6,200 compounds, 77% hits | AID 504607;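 active means mean inhibition at 8 µM reaching about 37%, which flags the compound as non-specific, limit read from the data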;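 further: p53-null SaOS-2 cells with luciferase driven by a doxycycline-inducible promoter; compound on cells about two nights before reading with doxycycline added after day one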
An asterisk follows results filed as active; . = no result shown.

SMILES | VIM-2 inhibitor | IMP-1 inhibitor | aSyn 5UTR inh | 697 NFkB inh | Mdm2-MdmX inh | Jurkat NFkB inh | Mdm2 MdmX conf | others
N/C(=N\OC(=O)Cc1ccccc1)c1ccc(Br)cc1 | 1 | -1 | -80 | -21 | -30 | -36 | .
CN(C)S(=O)(=O)c1ccc(NC(=O)CN2C(=O)NC3(CCCC3)C2=O)cc1 | 0 | -1 | 1 | 4 | -14 | 0 | .
CC(C)Oc1cc(C(=O)NC2CCCCC2)c2ccccc2n1 | 0 | 2 | 21 | -26 | 0 | 4 | .
O=C(CCl)c1cc2c3c(c1)CC(=O)N3CCC2 | 1 | 0 | -59 | 13 | 77* | 13 | 56* | FLuc counter=12
O=C(NCc1ccco1)c1nn2c(C(F)(F)F)cc(-c3cccs3)nc2c1Cl | 2 | -2 | -11 | -10 | 16 | 11 | .
N#C/C(=C(\O)Cc1ccccc1)c1nc2ccccc2[nH]1 | -5 | -4 | -22 | 18 | 55* | 3 | 10
COc1ccc(-c2cc(C(=O)NNC(=O)c3csc(N4CCOCC4)n3)c3ccccc3n2)cc1OC | . | . | -23 | 26 | 34 | 19 | .
Oc1ccccc1N=Cc1c(O)ccc2oc3c(c12)CCCC3 | -1 | -2 | 2 | -7 | 52* | -17 | 44* | FLuc counter=72*
CCCC(=O)NC(c1ccc(OC)c(OC)c1)c1cc(Cl)c2cccnc2c1O (configuration not stated) | -3 | -3 | 50 | -14 | 73* | -8 | 60* | FLuc counter=28
NC(=S)n1[nH]c(-c2ccc([N+](=O)[O-])cc2)c(N=Nc2ccc(O)cc2)c1=O | -7 | -6 | -3 | 10 | 41 | 20 | .
COCCOC(=O)c1[nH]c2c(c1C)C(=O)CC(c1ccccc1)C2 (configuration not stated) | 0 | -3 | 78* | -16 | 62* | 46 | 60* | FLuc counter=73*
Cc1ccc(NS(=O)(=O)c2ccc(C(=O)N3CCCC(C(F)(F)F)C3)cc2)cc1 (configuration not stated) | . | . | -9 | -18 | 18 | 13 | .
CCN(CC)S(=O)(=O)c1cc(NC(=O)C2Cc3ccccc3C(=O)O2)ccc1C (configuration not stated) | -2 | -1 | -31 | -23 | 14 | -3 | .
CCOc1ccc(C(=O)Nc2ccc3c(c2)OCCO3)cc1 | -2 | -2 | -20 | -106 | -82 | -106 | .
CCOC(=O)c1cc2c(N)c(C(=O)c3cc(C#N)c(SC)nc3C)sc2nc1C | 1 | -1 | 14 | 12 | 50* | 19 | 25
CCCCN(CC)CCCNC(=O)c1cn(CC)c2ccc(S(=O)(=O)N3CCc4ccccc4C3)cc2c1=O | 0 | 0 | 12 | 0 | 57* | -1 | 22
CC(=O)[C@@]1(O)CCC2C3CC[C@H]4C[C@@H](O)CC[C@]4(C)C3CC[C@@]21C (some centres not stated) | . | . | . | -10 | -7 | 0 | .
O=C(N/N=C/c1cccc(C(F)(F)F)c1)C1CCN(c2ncc(C(F)(F)F)cc2Cl)CC1 | -3 | 0 | 3 | -10 | 64* | 10 | -2
CCOC(=O)N1CCc2c(sc(NC(=O)c3ccc(Cl)s3)c2C(N)=O)C1 | -1 | 0 | . | -52 | 55* | -9 | 21
CSc1ncc2c(n1)-c1cc(C)ccc1SC2 | 2 | -1 | 18 | -2 | 41 | -1 | .
CC(=O)c1cccc(NC(=O)Nc2cccnc2)c1 | -2 | -4 | 24 | 17 | 54* | 18 | 50* | FLuc counter=28
CCCCn1c(-c2nonc2N)nc2ccccc21 | -3 | -1 | 22 | 4 | 61* | 19 | 45* | FLuc counter=50*
CN(C)c1ccnc2sc(C(=O)c3ccc(Br)cc3)c(N)c12 | -1 | 1 | -85 | -30 | -16 | -34 | .
O=C(c1ccc([N+](=O)[O-])cc1)N1CCN(c2ncc(Br)cn2)CC1 | -2 | -1 | 15 | -11 | -7 | -18 | .
CC(=O)Nc1ccc(NC(=O)N(c2ccccc2)c2ccccc2)cc1 | -2 | -1 | 1 | 3 | 9 | 3 | .
COc1ccc(Nc2nc(C)cc(C)c2C#N)cc1 | -2 | -3 | 36 | -15 | -7 | -3 | .
COc1ccc(NC(=O)c2ccc(NC(=O)c3cccs3)cc2)cc1 | -2 | 0 | -9 | 6 | 67* | -19 | 26
